Here are results for one molecule from ChEMBL document CHEMBL3865820, “Bioactive Dibenzo-α-pyrone Derivatives from the Endophytic Fungus Rhizopycnis vagum Nitaf22” (J Nat Prod, 2016).

Data set [1] is described as follows: Cytotoxicity against human MRC5 cells. Type of data set: toxicity, cell-based.
For data set [2], the system named is Xanthomonas euvesicatoria. Put plainly: Antibacterial activity against Xanthomonas vesicatoria ATCC 11633 by broth dilution colorimetric assay. Type of data set: functional. In outline:
(§1)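 Modified broth dilution colorimetric assay in 96-well plates, run against a plant- and human-pathogen panel. Both MIC and median inhibitory concentration (IC50) were determined. Streptomycin sulfate served as the positive control.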

Data set [3] in a line: Cytotoxicity against human BGC823 cells by MTT assay. Type of data set: functional, cell-based. Particulars: BGC-823. In outline:
(§2)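 Microculture tetrazolium (MTT) assay on a panel of human carcinoma cell lines: colon HCT-116, hepatocellular HepG2, gastric BGC-823, NSCLC NCI-H1650, ovarian A2780, melanoma A375, lung adenocarcinoma A549, breast MCF-7 and pancreatic Capan2. IC50 values are reported in μM.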
Background: Tetrazolium assays rely on reduction of a dye to a coloured formazan, in cell work by metabolically active cells.

Data set [4] in a line: Cytotoxicity against human A549 cells. Type of data set: functional, cell-based.
Data set [5] is described as follows: Cytotoxicity against human HepG2 cells by MTT assay. Type of data set: functional, cell-based. In outline:
as §2

The next data set has as its system Pyricularia oryzae. Put plainly: Antifungal activity against Magnaporthe oryzae assessed as inhibition of spore germination after 8 hrs by microscopic analysis. Type of data set: functional. The method in brief: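 Spores taken from 7-day-old M. oryzae cultures (2 × 10^6 spores per mL). Compound in 10% aqueous ethanol was mixed 1:1 with the spore suspension on a concave slide and kept in a dark moist chamber at 25 °C for 8 h. Germination was counted by microscope. Inhibition % = [(Gc − Gt)/Gc] × 100 against 10% ethanol control, with triplicates. IC50 was obtained by linear regression; carbendazim served as positive control.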

Data set [6] deals with Staphylococcus haemolyticus. Put plainly: Antibacterial activity against Staphylococcus haemolyticus ATCC 29970 by broth dilution colorimetric assay. Type of data set: functional. In outline:
as §1
Background: In broth dilution the organism is exposed to a series of concentrations in liquid medium.

The nature of data set [7]: Cytotoxicity against human HeLa cells. Type of data set: functional, cell-based.
A short description of data set [8]: Antibacterial activity against Ralstonia solanacearum ATCC 11696 by broth dilution colorimetric assay. Type of data set: functional, Ralstonia solanacearum K60-1. In outline: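 Modified broth dilution colorimetric assay in 96-well plates, reporting both minimum inhibitory concentration (MIC) and median inhibitory concentration (IC50). Streptomycin sulfate served as positive control.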

Data set [9] relates to Pseudomonas amygdali pv. lachrymans. The data set can be described thus: Antibacterial activity against Pseudomonas lachrymans ATCC 11921 by broth dilution colorimetric assay. Type of data set: functional. The method in brief: as §1
The nature of data set [10]: Cytotoxicity against human HepG2 cells. Type of data set: functional, cell-based.
Data set [11] deals with Agrobacterium tumefaciens. Put plainly: Antibacterial activity against Agrobacterium tumefaciens ATCC 11158 by broth dilution colorimetric assay. Type of data set: functional. The method in brief:
as §1

The nature of data set [12]: Cytotoxicity against human A2780 cells by MTT assay. Type of data set: functional, cell-based. In outline: as §2
The nature of data set [13]: Cytotoxicity against human HuCCa1 cells. Type of data set: functional, cell-based. Particulars: HuCC-A1.
In the next data set the test system is Bacillus subtilis. The data set can be described thus: Antibacterial activity against Bacillus subtilis ATCC 11562 by broth dilution colorimetric assay. Type of data set: functional. In outline:
as §1

A short description of data set [14]: Cytotoxicity against human NCI-H1650 cells by MTT assay. Type of data set: functional, cell-based. The method in brief: as §2
Data set [15] can be described thus: Cytotoxicity against human MOLT3 cells. Type of data set: functional, cell-based. The conditions noted are these: MOLT-3.
A short description of data set [16]: Cytotoxicity against human MDA-MB-231 cells. Type of data set: functional, cell-based.
The nature of data set [17]: Cytotoxicity against human HCT116 cells by MTT assay. Type of data set: functional, cell-based. The conditions noted are these: HCT-116. The method in brief:
as §2

Data set [18] is described as follows: Cytotoxicity against human T47D cells. Type of data set: functional, cell-based.

What is called IC50 is the concentration needed to halve the response being measured. As usually defined, the MIC is the lowest concentration found to suppress growth.

Values after ≈ are worked out from the molar mass of the structure shown.

For `COC1=C(Cl)[C@](C)(O)c2c(oc(=O)c3c(O)cc(OC)cc23)C1=O`, the IC50 in data set [1] is 1.1 to 12.6 µM; in data set [3], 7.8 µM; in data set [4] it was 1.1 to 12.6 µM; in [5] it was 5.9 µM; with Pyricularia oryzae, 12 µg/mL (≈ 34 µM); in data set [7] it was 1.1 to 12.6 µM. For the same molecule, the half-maximal inhibitory concentration (IC50) is 1.1 to 12.6 µM in data set [10]; 3.6 µM in data set [12]; 1.1 to 12.6 µM in [13]; 21.6 µg/mL (≈ 61.2 µM) in the data set with Bacillus subtilis; 3.2 µM in data set [14]; 1.1 to 12.6 µM in [15]. Besides, the values for the half-inhibitory concentration (IC50) in [16], in data set [17] and in data set [18] were 1.1 to 12.6 µM, 4.2 µM and 1.1 to 12.6 µM, respectively. The MIC in data set [2] is more than 200 µg/mL; in data set [6] it was more than 200 µg/mL; in data set [8], more than 200 µg/mL; in data set [9], more than 200 µg/mL; in [11] it was more than 200 µg/mL; in the data set with Bacillus subtilis, 50 µg/mL (≈ 142 µM).
